Laboratory results from ChEMBL document CHEMBL1158936, “New avarone and avarol derivatives from the marine sponge Dysidea cinerea” (J Nat Prod, 1991).
Values after ≈ are worked out from the molar mass of the structure shown. Active and inactive are the calls of the source. The rule behind the calls is not given here.

Columns and labels:
[1] = target: Human immunodeficiency virus type 1 reverse transcriptase (Human immunodeficiency virus 1) (UniProt Q72547); experiment: Inhibition of HIV1 reverse transcriptase
P388 = experiment: Cytotoxicity against mouse P388 cells; assay type: functional, cell-based
Summary of the method: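 P388 mouse leukemia cells; cytotoxicity reported as IC50 in μg/ml.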

Candida albicans = experiment: Antimicrobial activity against Candida albicans; assay type: functional

Activity [1]	MIC (Candida albicans) [µg/mL]	Compound	IC50 (P388) [µg/mL]
inactive	–	CC1=CCC[C@H]2[C@](C)(Cc3c(O)ccc(O)c3O)[C@@H](C)CC[C@]12C	–
inactive	12.5 (≈ 33.6 µM)	CC(=O)Oc1c(O)ccc(O)c1C[C@]1(C)[C@@H](C)CC[C@]2(C)C(C)=CCC[C@@H]12	< 0.6
Active	–	COC1=CC(=O)C(C[C@]2(C)[C@@H](C)CC[C@]3(C)C(C)=CCC[C@@H]23)=C(O)C1=O	> 20
Active	12.5 (≈ 38.1 µM)	CC1=CCC[C@H]2[C@](C)(CC3=CC(=O)C=C(O)C3=O)[C@@H](C)CC[C@]12C	0.6 (≈ 1.83 µM)
inactive	–	CC(=O)OC1=C(C[C@]2(C)[C@@H](C)CC[C@]3(C)C(C)=CCC[C@@H]23)C(=O)C=CC1=O	10 (≈ 27 µM)
Active	50 (≈ 145 µM)	CC1=CCC[C@H]2[C@](C)(CC3=C(O)C(=O)C=C(O)C3=O)[C@@H](C)CC[C@]12C	1.2 (≈ 3.48 µM)
